Assay results as given in PMC4277207 (ChemMedChem, 2014).
Where two headings read alike, the source gives them in different places.

Tests used:
[1] = test system: D1-like receptor (D1 and D5); assay: [3H]SCH 23390 binding assay, rat striatal membranes; details: ratio of Ki values, rat brain preparation
[2] = test system: D2-like receptor (D2, D3, and D4); assay: [3H]spiperone binding assay, rat striatal; details: ratio of Ki values, rat brain preparation
Method in brief: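 The D2-like assay used [3H]spiperone at 0.2 nM on caudate-putamen membranes at 1.5 mg o.w.w./mL, in agonist-optimised Tris-HCl/KCl/MgCl2/CaCl2 buffer at pH 7.4. Nonspecific binding was set with 1 μM (+)-butaclamol, and KD was 0.4 nM. For two-site curves, the high-affinity Ki is reported. […] Values are means of 3–6 determinations.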

human D3 receptor = human D3 receptor (Homo sapiens, UniProt P35462); format: cell-based; details: hD3-transfected CHOp cells, mitogenesis; for IC50: read-out: Agonist activity: IC50, mean ± SEM of 3–6 determinations
[3] = format: in vitro ADME

Sequence of human D3 receptor (P35462 whole entry): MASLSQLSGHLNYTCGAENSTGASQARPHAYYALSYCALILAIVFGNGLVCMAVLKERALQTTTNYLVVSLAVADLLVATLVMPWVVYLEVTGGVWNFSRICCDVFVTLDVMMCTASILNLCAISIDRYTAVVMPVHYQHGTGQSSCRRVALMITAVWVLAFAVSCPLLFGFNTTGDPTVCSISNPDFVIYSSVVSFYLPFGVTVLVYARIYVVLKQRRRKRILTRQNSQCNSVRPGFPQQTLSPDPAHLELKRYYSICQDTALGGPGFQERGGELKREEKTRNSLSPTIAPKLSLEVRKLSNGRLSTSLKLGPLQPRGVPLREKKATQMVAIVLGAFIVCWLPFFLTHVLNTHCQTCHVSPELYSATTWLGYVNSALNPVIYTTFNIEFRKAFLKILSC

Row | Structure (SMILES) | Selectivity D1-like/D3 [1] | Selectivity D2-like/D3 [2] | other results
1 | CCCN(CC[C@]1(O)C[C@H](NC(=O)c2cccc(Cl)c2)C1)[C@H]1CCc2nc(N)sc2C1 (relative stereo) [Compound 13, N-(cis-3-(2-(((S)-2-Amino-4,5,6,7-tetrahydrobenzo[d]thiazol-6-yl)(propyl)-amino)ethyl)-3-hydroxycyclobutyl)-3-chlorobenzamide] | 49,482 | 175 | –
2 | CCCN(CC[C@]1(O)C[C@@H](NC(=O)c2cccc(F)c2)C1)[C@H]1CCc2nc(N)sc2C1 (relative stereo) [Compound 16, N-(cis-3-(2-(((S)-2-Amino-4,5,6,7-tetrahydrobenzo[d]thiazol-6-yl)(propyl)amino)-ethyl)-3-hydroxycyclobutyl)-3-fluorobenzamide] | 29,789 | 138 | –
3 | CCCN(CC[C@]1(O)C[C@H](NS(=O)(=O)c2ccccc2OC)C1)[C@H]1CCc2nc(N)sc2C1 (relative stereo) [Compound 25, N-(cis-3-(2-(((S)-2-Amino-4,5,6,7-tetrahydrobenzo[d]thiazol-6-yl)(propyl)amino)-ethyl)-3-hydroxycyclobutyl)-2-methoxybenzenesulfonamide] | 800 | 75 | –
4 | CCCN(CC[C@]1(O)C[C@@H](NS(=O)(=O)c2ccccc2Cl)C1)[C@H]1CCc2nc(N)sc2C1 (relative stereo) [Compound 28, N-(cis-3-(2-(((S)-2-Amino-4,5,6,7-tetrahydrobenzo[d]thiazol-6-yl)(propyl)amino)-ethyl)-3-hydroxycyclobutyl)-2-chlorobenzenesulfonamide] | 160,847 | 485 | –
5 | CCCN(CCC1(O)CC(NC(=O)c2ccccc2)C1)[C@H]1CCc2nc(N)sc2C1 (stereo in doubt) [Compound 11, N-(cis-3-(2-(((S)-2-Amino-4,5,6,7-tetrahydrobenzo[d]thiazol-6-yl)(propyl)amino)-ethyl)-3-hydroxycyclobutyl)benzamide] | 2,662 | 301 | –
6 | CCCN(CCC1(O)CC(NC(=O)c2ccccc2Cl)C1)[C@H]1CCc2nc(N)sc2C1 (stereo in doubt) [Compound 12, N-(cis-3-(2-(((S)-2-Amino-4,5,6,7-tetrahydrobenzo[d]thiazol-6-yl)(propyl)amino)-ethyl)-3-hydroxycyclobutyl)-2-chlorobenzamide] | 80,161 | 117 | –
7 | CCCN(CCC1(O)CC(NC(=O)c2ccc(Cl)cc2)C1)[C@H]1CCc2nc(N)sc2C1 (stereo in doubt) [Compound 14, N-(cis-3-(2-(((S)-2-Amino-4,5,6,7-tetrahydrobenzo[d]thiazol-6-yl)(propyl)amino)-ethyl)-3-hydroxycyclobutyl)-4-chlorobenzamide] | 9,751 | 157 | –
8 | CCCN(CCC1(O)CC(NC(=O)c2ccccc2F)C1)[C@H]1CCc2nc(N)sc2C1 (stereo in doubt) [Compound 15, N-(cis-3-(2-(((S)-2-amino-4,5,6,7-tetrahydrobenzo[d]thiazol-6-yl)(propyl)amino)-ethyl)-3-hydroxycyclobutyl)-2-fluorobenzamide] | 116,521 | 36,956 | % of Stimulation compared to Quinpirole as the standard agonist (human D3 receptor): 100%; functional activity at the human D3 receptor (agonist character) (human D3 receptor): full D3 agonists; IC50 (human D3 receptor): 2 ± 0.49 nM
9 | CCCN(CCC1(O)CC(NC(=O)c2ccc(F)cc2)C1)[C@H]1CCc2nc(N)sc2C1 (stereo in doubt) [Compound 17, N-(cis-3-(2-(((S)-2-Amino-4,5,6,7-tetrahydrobenzo[d]thiazol-6-yl)(propyl)amino)-ethyl)-3-hydroxycyclobutyl)-4-fluorobenzamide] | 56,180 | 412 | –
10 | CCCN(CCC1(O)CC(NC(=O)c2ccccc2OC)C1)[C@H]1CCc2nc(N)sc2C1 (stereo in doubt) [Compound 19, N-(cis-3-(2-(((S)-2-Amino-4,5,6,7-tetrahydrobenzo[d]thiazol-6-yl)(propyl)amino)-ethyl)-3-hydroxycyclobutyl)-2-methoxybenzamide] | 44,500 | 160 | –
11 | CCCN(CCC1(O)CC(NC(=O)c2ccc(OC)cc2)C1)[C@H]1CCc2nc(N)sc2C1 (stereo in doubt) [Compound 20, N-(cis-3-(2-(((S)-2-Amino-4,5,6,7-tetrahydrobenzo[d]thiazol-6-yl)(propyl)amino)-ethyl)-3-hydroxycyclobutyl)-4-methoxybenzamide] | 61,143 | 3,779 | t1/2 in human liver microsomes [3]: >60 min; Percentage remaining of compounds in human liver microsomes ([3]; 0 h): 100%; Percentage remaining of compounds in human liver microsomes ([3]; 5 min): 97.7%; Percentage remaining of compounds in human liver microsomes ([3]; 10 min): 94.1%; Percentage remaining of compounds in human liver microsomes ([3]; 0.25 h): 94.0%; Percentage remaining of compounds in human liver microsomes ([3]; 0.5 h): 85.5%; Percentage remaining of compounds in human liver microsomes ([3]; 1 h): 76.7%
12 | CCCN(CCC1(O)CC(NC(=O)c2ccc(-c3noc(C)n3)cc2)C1)[C@H]1CCc2nc(N)sc2C1 (stereo in doubt) [Compound 22, N-(cis-3-(2-(((S)-2-amino-4,5,6,7-tetrahydrobenzo[d]thiazol-6-yl)(propyl)amino)-ethyl)-3-hydroxycyclobutyl)-4-(5-methyl-1,2,4-oxadiazol-3-yl)benzamide] | 20,000 | 15,208 | –
13 | CCCN(CCC1(O)CC(NS(=O)(=O)c2ccccc2)C1)[C@H]1CCc2nc(N)sc2C1 (stereo in doubt) [Compound 24, N-(cis-3-(2-(((S)-2-Amino-4,5,6,7-tetrahydrobenzo[d]thiazol-6-yl)(propyl)amino)-ethyl)-3-hydroxycyclobutyl)benzenesulfonamide] | 30,000 | 42 | –
14 | CCCN(CCC1(O)CC(NC(=O)c2ccc3ccccc3c2)C1)[C@H]1CCc2nc(N)sc2C1 (stereo partly shown) [Compound 3] | – | – | Percentage remaining of compounds in human liver microsomes ([3]; 0 h): 100%; Percentage remaining of compounds in human liver microsomes ([3]; 5 min): 79.2%; Percentage remaining of compounds in human liver microsomes ([3]; 10 min): 49.9%; Percentage remaining of compounds in human liver microsomes ([3]; 0.25 h): 34.9%; Percentage remaining of compounds in human liver microsomes ([3]; 0.5 h): 11.7%; Percentage remaining of compounds in human liver microsomes ([3]; 1 h): 2.1%

Continued, in another order:

Row | Selectivity D1-like/D3 [1] | Selectivity D2-like/D3 [2] | Structure (SMILES) | other results
15 | 27,200 | 28 | CCCN(CC[C@]1(O)C[C@@H](NS(=O)(=O)c2cccc(Cl)c2)C1)[C@H]1CCc2nc(N)sc2C1 (relative stereo) [Compound 29, N-(cis-3-(2-(((S)-2-Amino-4,5,6,7-tetrahydrobenzo[d]thiazol-6-yl)(propyl)amino)-ethyl)-3-hydroxycyclobutyl)-3-chlorobenzenesulfonamide] | –
16 | 53,684 | 414 | CCCN(CC[C@]1(O)C[C@@H](NS(=O)(=O)c2ccc(F)cc2)C1)[C@H]1CCc2nc(N)sc2C1 (relative stereo) [Compound 33, N-(cis-3-(2-(((S)-2-Amino-4,5,6,7-tetrahydrobenzo[d]thiazol-6-yl)(propyl)amino)-ethyl)-3-hydroxycyclobutyl)-4-fluorobenzenesulfonamide] | % of Stimulation compared to Quinpirole as the standard agonist (human D3 receptor): 100%; functional activity at the human D3 receptor (agonist character) (human D3 receptor): full D3 agonists; IC50 (human D3 receptor): 17 ± 4.4 nM
17 | 22,812 | 98 | CCCN(CCC1(O)CC(NS(=O)(=O)c2cccc(OC)c2)C1)[C@H]1CCc2nc(N)sc2C1 (stereo in doubt) [Compound 26, N-(cis-3-(2-(((S)-2-Amino-4,5,6,7-tetrahydrobenzo[d]thiazol-6-yl)(propyl)amino)-ethyl)-3-hydroxycyclobutyl)-3-methoxybenzenesulfonamide] | –
18 | 1,631 | 65 | CCCN(CCC1(O)CC(NS(=O)(=O)c2ccc(OC)cc2)C1)[C@H]1CCc2nc(N)sc2C1 (stereo in doubt) [Compound 27, N-(cis-3-(2-(((S)-2-Amino-4,5,6,7-tetrahydrobenzo[d]thiazol-6-yl)(propyl)amino)-ethyl)-3-hydroxycyclobutyl)-4-methoxybenzenesulfonamide] | –
19 | 17,654 | 205 | CCCN(CCC1(O)CC(NS(=O)(=O)c2ccc(Cl)cc2)C1)[C@H]1CCc2nc(N)sc2C1 (stereo in doubt) [Compound 30, N-(cis-3-(2-(((S)-2-Amino-4,5,6,7-tetrahydrobenzo[d]thiazol-6-yl)(propyl)amino)-ethyl)-3-hydroxycyclobutyl)-4-chlorobenzenesulfonamide] | –
20 | 109,000 | 614 | CCCN(CCC1(O)CC(NS(=O)(=O)c2ccccc2F)C1)[C@H]1CCc2nc(N)sc2C1 (stereo in doubt) [Compound 31, N-(cis-3-(2-(((S)-2-Amino-4,5,6,7-tetrahydrobenzo[d]thiazol-6-yl)(propyl)amino)-ethyl)-3-hydroxycyclobutyl)-2-fluorobenzenesulfonamide] | –
21 | 97,500 | 91 | CCCN(CCC1(O)CC(NS(=O)(=O)c2cccc(F)c2)C1)[C@H]1CCc2nc(N)sc2C1 (stereo in doubt) [Compound 32, N-(cis-3-(2-(((S)-2-Amino-4,5,6,7-tetrahydrobenzo[d]thiazol-6-yl)(propyl)amino)-ethyl)-3-hydroxycyclobutyl)-3-fluorobenzenesulfonamide] | –
22 | 24,516 | 19 | CCCN(CCC1(O)CC(NS(=O)(=O)c2ccc(F)c(F)c2)C1)[C@H]1CCc2nc(N)sc2C1 (stereo in doubt) [Compound 35, N-(cis-3-(2-(((S)-2-Amino-4,5,6,7-tetrahydrobenzo[d]thiazol-6-yl)(propyl)amino)-ethyl)-3-hydroxycyclobutyl)-3,4-difluorobenzenesulfonamide] | –
